The array DNA melting data of Ke et al. (doi:10.1101/2024.01.08.574731)

Legend:
[1] = folding enthalpy; higher = less favourable; fluorescence melt of hairpins on a sequencing array, two-state fit; conditions: sodium 0.088 M
Procedure, shortened: (§1)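 Cy3 fluorescence of library hairpins on a sequenced MiSeq flow cell, with annealed Cy3 and quencher oligos, was imaged in 50 mM Na-HEPES pH 8.0, 25 mM NaCl in 2.5 °C steps up to 60 °C. Signals were normalised to pre-quench Cy3 and to control variants. Melting temperature and folding enthalpy came from bootstrapped two-state fits, inverse-variance combined over four replicates. Fitted temperatures were raised by 9.35 °C to match UV melts.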

[2] = melting temperature; fluorescence melt of hairpins on a sequencing array, two-state fit, raised by 9.35 °C to match UV melts; conditions: sodium 0.088 M
Procedure, shortened: as §1

Sequence | folding enthalpy [1] [kcal/mol] | Tm [2] [°C]
GTTGCCGGAAACGGTAGC (.(.(((....))).).) | -17.2 | 39.7
GATCAAGAGGTTGATC ((((((....)))))) | -24.2 | 37.9
GGGCGACGAAAGTCACCC (((.(((....))).))) | -43.3 | 61.8
CGTATCGGAAACGAAACG (((.(((....))).))) | -37.5 | 42.5
GCAAGGCGAAAGCCGGGC ((..(((....)))..)) | -20.9 | 65.5
GGATGGGGAAACTCGTCC (((.(.(....).).))) | -25.2 | 38.5
GATCAATCGATTGATC ((((((....)))))) | -53.5 | 51.3
GCTTTGCCGAAAGGCAGC (((..(((....)))))) | -8.46 | 35.8
GATCTTCGCCAAGATC ((((((....)))))) | -33.7 | 42
GTGCTCGAAAGAGGGCAC ((((((....)))..))) | -22.9 | 48.9
GGCAGAGGAAACCCTGCC (((((.(....).))))) | -37.8 | 53.3
GCCCTAGGAAACCAAGGC (((.(.(....).).))) | -12 | 28.2
GGGGGTGGAAACACCCTC (.(((((....))))).) | -16.7 | 64.5
GGATTCACGAAAGTGTCC (((..(((....)))))) | -12.5 | 29.8
GGCAGTGGAAACACTGTC (.(((((....))))).) | -30.2 | 54.1
GGATCGCGAAAGCGTCC (((.(((....)))))) | -22.7 | 52.6
GCCAGGCGAAAGCCGAGC ((..(((....)))..)) | -13.3 | 52.2
GGATGGGGAAACCCACCC ((.((((....)))).)) | -24.1 | 45.1

Sequence | folding enthalpy [1] [kcal/mol] | Tm [2] [°C]
CGGCCTCGGAAACGACCG (((..(((....)))))) | -18.7 | 34.5
GATCCCATCGGGATC ((((((...)))))) | -36.5 | 67.4
GCGGAAGACCGC ((((....)))) | -18.5 | 52.8
GTGCCTGGAAACAGGTAC ((.((((....)))).)) | -32.7 | 53.6
GATCTCTCCGGAGATC ((((((....)))))) | -39.6 | 56.2
GCAATCGGAAACGGTTGC ((((.((....)).)))) | -43.8 | 55.8
GCTCAGGGAAACCTGAGC (((((((....))))))) | -44.7 | 68.3
GTAAGCGAAAGCTTTAC ((((((....))).))) | -12.9 | 42
GGATGTGGAAACGTATCC ((((..(....)..)))) | -22.3 | 35.1
GCAAAGCGAAAGCATCGC ((.(.((....)).).)) | -10.8 | 35.4
GGACATGGAAACACGTCC ((((.((....)).)))) | -30 | 42.7
GACCCTGGAAACAAGGTC ((((.((....)).)))) | -27.1 | 35.3
GGTGGCGAAAGCCACACC ((((((....)))..))) | -6.43 | 60
GATCCTTAAAAGGATC ((((((....)))))) | -41.7 | 49.7
GATCCACACTTGGATC ((((((....)))))) | -41.1 | 52.1
GTCCCCGAAAGGGACGAC ((((((....)))..))) | -18 | 69.3
GATCTGCGGGCAGATC ((((((....)))))) | -42.9 | 60.7
